In ChEMBL document CHEMBL5620421, “2,6-Disubstituted 7-(naphthalen-2-ylmethyl)-7H-purines as a new class of potent antitubercular agents inhibiting DprE1” (Eur J Med Chem, 2023):
pIC50: −log10 of the molar value. Converted amounts (≈) assume the structure as drawn. The source made the active and inactive calls. No cut-off for these calls is given here.

Key:
[1] = test system: Mycobacterium tuberculosis; experiment: Antitubercular activity against Mycobacterium tuberculosis CNCTC My 331/88 (H37Rv) assessed as inhibition of bacterial growth measured after 14 days of incubation by Sulas semisynthetic medium based assay; format: functional; conditions: 336 h, time 14 day
How it was run: (§1)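 Micromethod MIC in Sula's semisynthetic medium. MIC is the lowest concentration inhibiting >99% of the mycobacterial population. Isoniazid was the standard drug.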

[2] = test system: Mycobacterium tuberculosis; experiment: Antitubercular activity against Mycobacterium tuberculosis CNCTC My 331/88 (H37Rv) assessed as inhibition of bacterial growth measured after 21 days of incubation by Sulas semisynthetic medium based assay; format: functional; conditions: 504 h, time 21 day; how it was run: as §1
Mycobacterium kansasii [3] = experiment: Antitubercular activity against Mycobacterium kansasii CNCTC My 235/80 assessed as inhibition of bacterial growth measured after 21 days of incubation by Sulas semisynthetic medium based assay; format: functional; conditions: CNCTC My 235/80, 504 h, time 21 day
How it was run: (§2)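 Micromethod in Sula's semisynthetic medium. MIC is the lowest concentration inhibiting >99% of the mycobacterial population. Isoniazid was the standard.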

[4] = test system: Mycobacterium tuberculosis; experiment: Antimycobacterial activity against MDR clinical isolate Mycobacterium tuberculosis PRAHA 131 assessed as inhibition of mycobacterial growth measured after 14 to 21 days of incubation by Sulas semisynthetic medium based assay; format: functional; conditions: time 14-21 day
How it was run: (§3)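 Clinical MDR/XDR M. tuberculosis isolates were tested by the Sula's semisynthetic medium micromethod. Compounds in DMSO at 1000 to 0.5 μmol/L, in twofold-type steps. Incubation at 37 °C, read at 14 and 21 days. MIC99 is the lowest concentration inhibiting >99% of growth. Drug resistance or susceptibility of each isolate is to amikacin, clofazimine, gentamicin, ofloxacin, streptomycin and the others listed.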

[5] = test system: Mycobacterium tuberculosis; experiment: Antimycobacterial activity against XDR clinical isolate Mycobacterium tuberculosis PRAHA 131 assessed as inhibition of mycobacterial growth measured after 14 to 21 days of incubation by Sulas semisynthetic medium based assay; format: functional; conditions: time 14-21 day; how it was run: as §3
[6] = test system: Mycobacterium tuberculosis; experiment: Antimycobacterial activity against XDR clinical isolate Mycobacterium tuberculosis 9449/2007 assessed as inhibition of mycobacterial growth measured after 14 to 21 days of incubation by Sulas semisynthetic medium based assay; format: functional; conditions: time 14-21 day; how it was run: as §3
[7] = test system: Mycobacterium tuberculosis; experiment: Antimycobacterial activity against MDR clinical isolate Mycobacterium tuberculosis 8666/2010 assessed as inhibition of mycobacterial growth measured after 14 to 21 days of incubation by Sulas semisynthetic medium based assay; format: functional; conditions: time 14-21 day; how it was run: as §3
[8] = test system: Mycobacterium tuberculosis; experiment: Antimycobacterial activity against XDR clinical isolate Mycobacterium tuberculosis 8666/2010 assessed as inhibition of mycobacterial growth measured after 14 to 21 days of incubation by Sulas semisynthetic medium based assay; format: functional; conditions: time 14-21 day; how it was run: as §3
HepG2 = experiment: Cytotoxicity against human HepG2 cells assessed as cell viability incubated for 72 hrs by MTT spectrophotometric analysis; format: functional, cell-based; conditions: HepG2, 72 h
How it was run: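 HepG2 or rat H9c2 cells in DMEM with FBS, seeded at 10,000 cells/well. Treated 24 h later for 72 h, with 0.1% DMSO vehicle and 1% Triton X-100 as controls. MTT added (3 mg/mL solution) for 2 h at 37 °C, then cells lysed in isopropanol/0.1 M HCl/5% Triton X-100. Read at 570 nm minus 690 nm. Viability expressed as % of vehicle; IC50 derived where reached. At least four independent experiments.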

[9] = Aqueous solubility of compound incubated for 20 mins by UV-Visible spectrophotometric analysis; format: physicochemical; conditions: buffer
How it was run: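 Solubility in ultrapure water containing 5% DMSO. Absorbance taken at each compound's λmax and compared with a six-point calibration made by serial dilution of a 50 μM standard, fitted by linear regression. Over-saturated solutions were sonicated at 37 °C for 10 min and centrifuged at 8000 RPM for 10 min. Supernatant absorbance was read, after dilution with 5% DMSO/water if above the calibration range.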

[10] = Half life in human liver microsomes at 3 uM incubated for 5 to 45 min in presence of NADPH by LC-MS analysis; format: ADME, Microsome; conditions: time 5-45 min
[11] = Intrinsic clearance in human liver microsomes at 3 uM incubated for 5 to 45 min in presence of NADPH by LC-MS analysis; format: ADME, Microsome; conditions: time 5-45 min, read-out: CLH
Staphylococcus aureus [12] = experiment: Antibacterial activity against Staphylococcus aureus C1947 assessed as inhibition of bacterial growth incubated for 24 to 48 hrs by microdilution broth method; format: functional, organism-based; conditions: time 24-48 hrs
How it was run: (§4)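 Clinical isolates kept at –70 °C and subcultured twice on Mueller-Hinton agar, using the second subculture. Broth microdilution in Mueller-Hinton broth at pH 7.4 with two-fold serial compound dilutions and DMSO ≤1% final. Inoculum was 10 μL of a 1.5 × 10⁸ CFU/mL suspension. Incubated at 36 °C ± 1 °C and read at 24 h and 48 h. MIC taken as 95% growth inhibition.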

Staphylococcus aureus [13] = experiment: Antibacterial activity against methicilin-resistant Staphylococcus aureus C1923 assessed as inhibition of bacterial growth incubated for 24 to 48 hrs by microdilution broth method; format: functional, organism-based; conditions: time 24-48 hrs
How it was run: (§5)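 Clinical isolates, stored at −70 °C, were passaged twice on Mueller-Hinton agar. Broth microdilution in Mueller-Hinton broth, pH 7.4, with twofold serial dilutions. DMSO was at most 1% final. Inoculum 1.5 × 10⁸ CFU/mL suspension. MIC is 95% growth inhibition, read after 24 and 48 h at 36 °C.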

[14] = test system: Staphylococcus epidermidis; experiment: Antibacterial activity against Staphylococcus epidermidis C1936 assessed as inhibition of bacterial growth incubated for 24 to 48 hrs by microdilution broth method; format: functional, organism-based; conditions: time 24-48 hrs; how it was run: as §4
Enterococcus faecium = experiment: Antibacterial activity against vancomycin-resistant Enterococcus faecium assessed as inhibition of bacterial growth incubated for 24 to 48 hrs by microdilution broth method; format: functional, organism-based; conditions: time 24-48 hrs; how it was run: as §5
Klebsiella pneumoniae = experiment: Antibacterial activity against ESBL negative Klebsiella pneumoniae C1950 assessed as inhibition of bacterial growth incubated for 24 to 48 hrs by microdilution broth method; format: functional, organism-based; conditions: time 24-48 hrs; how it was run: as §4
Pseudomonas aeruginosa = experiment: Antibacterial activity against multidrug-resistant Pseudomonas aeruginosa A1245 assessed as inhibition of bacterial growth incubated for 24 to 48 hrs by microdilution broth method; format: functional, organism-based; conditions: time 24-48 hrs; how it was run: as §5
Mycobacterium kansasii [15] = experiment: Antitubercular activity against Mycobacterium kansasii CNCTC My 235/80 assessed as inhibition of bacterial growth measured after 7 days of incubation by Sulas semisynthetic medium based assay; format: functional; conditions: CNCTC My 235/80, 168 h, time 7 day; how it was run: as §2
[16] = test system: Mycobacterium tuberculosis; experiment: Antimycobacterial activity against XDR clinical isolate Mycobacterium tuberculosis PRAHA 4 assessed as inhibition of mycobacterial growth measured after 14 to 21 days of incubation by Sulas semisynthetic medium based assay; format: functional; conditions: time 14-21 day; how it was run: as §3
[17] = test system: Mycobacterium tuberculosis; experiment: Antimycobacterial activity against MDR clinical isolate Mycobacterium tuberculosis 234/2005 assessed as inhibition of mycobacterial growth measured after 14 to 21 days of incubation by Sulas semisynthetic medium based assay; format: functional; conditions: time 14-21 day; how it was run: as §3
[18] = test system: Mycobacterium tuberculosis; experiment: Antimycobacterial activity against XDR clinical isolate Mycobacterium tuberculosis 234/2005 assessed as inhibition of mycobacterial growth measured after 14 to 21 days of incubation by Sulas semisynthetic medium based assay; format: functional; conditions: time 14-21 day; how it was run: as §3
[19] = test system: Mycobacterium tuberculosis; experiment: Antimycobacterial activity against XDR clinical isolate Mycobacterium tuberculosis 7357/1998 assessed as inhibition of mycobacterial growth measured after 14 to 21 days of incubation by Sulas semisynthetic medium based assay; format: functional; conditions: time 14-21 day; how it was run: as §3

Row | SMILES | MIC99 [1] | MIC99 [2] | MIC99 (Mycobacterium kansasii [3]) | MIC99 [4] | MIC99 [5] | MIC99 [6] | MIC99 [7] | MIC99 [8] | pIC50 (HepG2) | solubility at 20 min [9] | half-life at 3 µM [10] | microsomal CLint at 3 µM [11] | Activity (Staphylococcus aureus [12]) | Activity (Staphylococcus aureus [13]) | Activity [14] | Activity (Enterococcus faecium) | Activity (Klebsiella pneumoniae) | Activity (Pseudomonas aeruginosa) | MIC99 (Mycobacterium kansasii [15]) | MIC99 [16] | further results
1 | Nc1nc(N2CCOCC2)nc2ncn(Cc3ccc4ccccc4c3)c12 | 1 µM (≈ 0.36 µg/mL) | 2 µM (≈ 0.721 µg/mL) | 16 µM (≈ 5.77 µg/mL) | 2 µM (≈ 0.721 µg/mL) | 4 µM (≈ 1.44 µg/mL) | 4 µM (≈ 1.44 µg/mL) | 2 µM (≈ 0.721 µg/mL) | 4 µM (≈ 1.44 µg/mL) | < 4.30 | 97.7 µM (≈ 35.2 µg/mL) | 82.5 min | 16.8 µL/min/mg | inactive | inactive | inactive | inactive | inactive | inactive |  |  | 
2 | COc1nc(N2CCOCC2)nc2ncn(Cc3ccc4ccccc4c3)c12 | 2 µM (≈ 0.751 µg/mL) | 4 µM (≈ 1.5 µg/mL) | 64 µM (≈ 24 µg/mL) | 8 µM (≈ 3 µg/mL) | 16 µM (≈ 6.01 µg/mL) | 16 µM (≈ 6.01 µg/mL) | 8 µM (≈ 3 µg/mL) | 8 µM (≈ 3 µg/mL) | < 4.30 |  |  |  | inactive | inactive | inactive | inactive | inactive | inactive | 16 µM (≈ 6.01 µg/mL) | 16 µM (≈ 6.01 µg/mL) | MIC99 [17]: 16 µM (≈ 6.01 µg/mL); MIC99 [18]: 16 µM (≈ 6.01 µg/mL); MIC99 [19]: 16 µM (≈ 6.01 µg/mL)
3 | c1ccc2cc(Cn3cnc4nc(N5CCOCC5)nc(NC5CCC5)c43)ccc2c1 | 2 µM (≈ 0.829 µg/mL) | 4 µM (≈ 1.66 µg/mL) | 8 µM (≈ 3.32 µg/mL) | 4 µM (≈ 1.66 µg/mL) | 8 µM (≈ 3.32 µg/mL) | 8 µM (≈ 3.32 µg/mL) | 4 µM (≈ 1.66 µg/mL) | 8 µM (≈ 3.32 µg/mL) |  | 159 µM (≈ 65.9 µg/mL) | 37.9 min | 36.6 µL/min/mg | Active | Active | Active | Active | inactive | inactive | 8 µM (≈ 3.32 µg/mL) | 8 µM (≈ 3.32 µg/mL) | MIC99 [17]: 4 µM (≈ 1.66 µg/mL); MIC99 [18]: 8 µM (≈ 3.32 µg/mL); MIC99 [19]: 8 µM (≈ 3.32 µg/mL)
4 | O=c1[nH]c(N2CCCCC2)nc2ncn(Cc3ccc4ccccc4c3)c12 | 2 µM (≈ 0.719 µg/mL) | 4 µM (≈ 1.44 µg/mL) | > 500 µM | 8 µM (≈ 2.88 µg/mL) | 16 µM (≈ 5.75 µg/mL) | 16 µM (≈ 5.75 µg/mL) | 8 µM (≈ 2.88 µg/mL) | 8 µM (≈ 2.88 µg/mL) | 4.26 | 8.4 µM (≈ 3.02 µg/mL) | 17.8 min | 77.9 µL/min/mg | inactive | inactive | inactive | inactive | inactive | inactive | > 500 µM | 16 µM (≈ 5.75 µg/mL) | MIC99 [17]: 16 µM (≈ 5.75 µg/mL); MIC99 [18]: 16 µM (≈ 5.75 µg/mL); MIC99 [19]: 16 µM (≈ 5.75 µg/mL)
